Activity calls are given as the source filed them. No cut-off for these calls is given here.
Legend:
[1] = molecular target: T1, Bile acid receptor (Homo sapiens) (UniProt Q96RI1); assay: Antagonist activity at human FXR transfected in human HepG2 cells assessed as supression of CDCA-induced transcriptional activity at 50 uM by beta-galactosidase reporter gene assay; assay type: cell-based
T1 sequence (whole entry): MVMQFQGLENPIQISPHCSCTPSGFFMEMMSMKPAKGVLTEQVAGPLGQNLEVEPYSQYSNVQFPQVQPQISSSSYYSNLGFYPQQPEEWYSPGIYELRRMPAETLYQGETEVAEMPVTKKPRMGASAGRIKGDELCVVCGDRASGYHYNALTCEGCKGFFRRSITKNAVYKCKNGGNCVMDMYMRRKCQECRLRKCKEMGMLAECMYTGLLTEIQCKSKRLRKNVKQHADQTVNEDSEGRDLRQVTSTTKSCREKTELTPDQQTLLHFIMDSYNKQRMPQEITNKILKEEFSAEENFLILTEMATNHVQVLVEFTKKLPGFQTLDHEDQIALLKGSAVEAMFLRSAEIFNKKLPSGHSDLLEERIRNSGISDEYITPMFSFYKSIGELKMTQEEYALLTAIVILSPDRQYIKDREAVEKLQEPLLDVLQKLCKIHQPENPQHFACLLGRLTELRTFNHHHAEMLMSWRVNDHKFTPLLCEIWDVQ
Outline: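 HepG2 cells (MEM with Earle's salts, 10% FBS, 37 °C; 5 × 10⁴ cells/well) transfected with pSG5-FXR, pSG5-RXR, pCMV-βgal and p(hsp27)-TK-LUC IR1 reporter. 24 h post-transfection, treated 18 h with 10 μM CDCA plus 50 μM compound. Luciferase in lysates normalized to β-galactosidase activity. Statistics versus CDCA alone.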

HEK-293T = assay: Induction of cAMP production in GP-BAR1-deficient HEK293T cells at 10 uM by cAMP responsive element containing luciferase reporter gene assay; assay type: functional, cell-based; conditions: Homo sapiens
Outline: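 Control transfection of HEK-293T with only the pGL4.29 CRE-luciferase and pGL4.70 Renilla vectors, without GP-BAR1. 24 h after transfection, cells exposed 18 h to 10 μM compound. Luciferase normalized to Renilla.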

[2] = molecular target: T2, G-protein coupled bile acid receptor 1 (Mus musculus) (UniProt Q80SS6); assay: Agonist activity at GP-BAR1 in mouse GLUTag cells assessed as increase in GLP-1 release; assay type: cell-based
T2 sequence (whole entry): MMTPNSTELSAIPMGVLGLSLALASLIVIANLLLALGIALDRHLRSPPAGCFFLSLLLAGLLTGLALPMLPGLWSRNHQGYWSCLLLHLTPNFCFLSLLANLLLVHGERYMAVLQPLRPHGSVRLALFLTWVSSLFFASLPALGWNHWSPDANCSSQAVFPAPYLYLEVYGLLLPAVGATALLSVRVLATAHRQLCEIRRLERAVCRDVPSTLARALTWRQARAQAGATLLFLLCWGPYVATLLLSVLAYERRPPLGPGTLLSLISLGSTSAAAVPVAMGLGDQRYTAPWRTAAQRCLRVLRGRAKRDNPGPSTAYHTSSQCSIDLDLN
Outline: (§1)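 GLUTag enteroendocrine cells measuring intracellular cAMP generation and GLP-1 released into supernatant. Values are the mean ± SE of four to five experiments; significance is versus untreated cells.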

[3] = molecular target: T2, G-protein coupled bile acid receptor 1 (Mus musculus); assay: Agonist activity at GP-BAR1 in mouse GLUTag cells assessed as increase in intracellular cAMP level; assay type: functional, cell-based; outline: as §1
[4] = molecular target: T3, G-protein coupled bile acid receptor 1 (Homo sapiens) (UniProt Q8TDU6); assay: Transactivation of human GP-BAR1 transfected in HEK293T cells assessed as induction of intracellular cAMP production at 10 uM after 18 hrs by cAMP responsive element containing luciferase reporter gene assay; assay type: functional, cell-based; conditions: HEK-293T
T3 sequence (whole entry): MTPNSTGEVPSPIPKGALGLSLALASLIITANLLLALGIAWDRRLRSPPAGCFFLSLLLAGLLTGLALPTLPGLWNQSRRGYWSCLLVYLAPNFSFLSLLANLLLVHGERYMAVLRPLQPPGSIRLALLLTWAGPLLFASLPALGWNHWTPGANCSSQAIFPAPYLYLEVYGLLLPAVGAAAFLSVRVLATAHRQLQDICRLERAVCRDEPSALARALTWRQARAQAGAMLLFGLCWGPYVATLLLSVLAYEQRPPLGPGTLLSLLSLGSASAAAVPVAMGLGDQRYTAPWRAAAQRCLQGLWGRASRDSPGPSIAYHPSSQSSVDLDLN
Outline: (§2)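 HEK-293T co-transfected with human GP-BAR1 and a CRE-driven luciferase reporter. Stimulated 24 h post-transfection for 18 h at 10 μM. TLCA 10 μM as receptor-dependent reference; forskolin 10 μM as receptor-independent cAMP control. Luciferase normalized to Renilla; mean ± standard error.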

[5] = molecular target: T4, Bile acid receptor (Mus musculus) (UniProt Q60641); assay: Agonist activity at FXR in mouse primary hepatocytes assessed as upregulation of BESP mRNA expression; assay type: cell-based; conditions: Hepatocyte
T4 sequence (whole entry): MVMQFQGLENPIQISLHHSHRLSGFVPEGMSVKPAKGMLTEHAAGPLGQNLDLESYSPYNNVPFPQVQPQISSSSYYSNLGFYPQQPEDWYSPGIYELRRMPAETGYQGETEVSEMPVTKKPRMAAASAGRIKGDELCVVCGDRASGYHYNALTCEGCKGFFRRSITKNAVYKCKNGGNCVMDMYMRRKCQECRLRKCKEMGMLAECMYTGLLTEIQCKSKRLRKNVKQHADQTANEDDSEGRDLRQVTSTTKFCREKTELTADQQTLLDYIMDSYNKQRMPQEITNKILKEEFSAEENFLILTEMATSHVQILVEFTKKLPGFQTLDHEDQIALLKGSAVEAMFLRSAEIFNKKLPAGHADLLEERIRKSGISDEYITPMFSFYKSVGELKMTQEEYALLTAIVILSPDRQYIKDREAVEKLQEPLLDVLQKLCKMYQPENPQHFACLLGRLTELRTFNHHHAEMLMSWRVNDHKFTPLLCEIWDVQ
Outline: (§3)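 Hepatocytes from wild-type or FXR−/− mice were analysed by real-time PCR for BSEP mRNA, as a measure of FXR-dependent target gene induction. Data are the mean SE of four experiments.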

[6] = molecular target: T1, Bile acid receptor (Homo sapiens); assay: Transactivation of human FXR transfected in human HepG2 cells at 10 uM by beta-galactosidase reporter gene assay; assay type: cell-based
Outline: (§4)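 HepG2 cells were grown at 37 °C in MEM with Earle's salts and 10% FBS, then plated at 5 × 10⁴ cells/well. They were transfected with pSG5-FXR, pSG5-RXR, pCMV-β-gal and the IR1 reporter p(hsp27)-TK-LUC, and stimulated 18 h starting 24 h post-transfection. Lines 2 and 3 give the test levels. CDCA 10 μM was the positive control. Luciferase was normalized to β-galactosidase.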

Hepatocyte = assay: Upregulation of BESP mRNA expression in mouse primary hepatocytes isolated from FXR deficient mouse; assay type: functional, cell-based; outline: as §3
[7] = molecular target: T1, Bile acid receptor (Homo sapiens); assay: Transactivation of human FXR transfected in human HepG2 cells at 1 to 10 uM by beta-galactosidase reporter gene assay; assay type: cell-based; outline: as §4
Bile acid receptor = molecular target: T5, Bile acid receptor (Homo sapiens, UniProt Q96RI1); assay: Transactivation of human FXR transfected in human HepG2 cells by beta-galactosidase reporter gene assay; assay type: cell-based
T5 sequence (Q96RI1 whole entry): T1 sequence (whole entry)
Outline: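 FXR/RXR/β-gal/IR1-luciferase transfected HepG2 cells treated with 0.01, 0.1, 1 and 10 μM; CDCA 10 μM positive control. β-gal-normalized luciferase used to calculate EC50.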

[8] = molecular target: T1, Bile acid receptor (Homo sapiens); assay: Transactivation of human FXR transfected in human HepG2 cells at 10 uM by beta-galactosidase reporter gene assay relative to CDCA; assay type: cell-based; conditions: in the assay text read “luciferase reporter gene assay” for “beta-galactosidase reporter gene assay”
Outline: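 HepG2 cells transfected with human FXR, RXR, β-gal and hsp27 IR1-luciferase reporter. 24 h post-transfection, stimulated 18 h at 10 μM, with CDCA 10 μM as positive control. Luciferase RLU divided by β-galactosidase activity; mean ± standard error.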

[9] = molecular target: T6, G-protein coupled bile acid receptor 1 (Homo sapiens, UniProt Q8TDU6); assay: Transactivation of human GP-BAR1 transfected in HEK293T cells assessed as induction of intracellular cAMP production after 18 hrs by cAMP responsive element containing luciferase reporter gene assay; assay type: functional, cell-based, HEK-293T
T6 sequence (Q8TDU6 whole entry): T3 sequence (whole entry)
Outline: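 Concentration–response in GP-BAR1/CRE-luciferase transfected HEK-293T: 0.1, 1 and 10 μM for 18 h, with TLCA 10 μM positive control. Renilla-normalized luciferase used to calculate EC50.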

[10] = molecular target: T3, G-protein coupled bile acid receptor 1 (Homo sapiens); assay: Transactivation of human GP-BAR1 transfected in HEK293T cells assessed as induction of intracellular cAMP production at 10 uM after 18 hrs by luciferase reporter gene assay relative to TLCA; assay type: functional, cell-based; conditions: HEK-293T; outline: as §2

| Compound | Activity [1] | Activity (HEK-293T) | further results |
| --- | --- | --- | --- |
| C[C@H](CCCOS(=O)(=O)O)[C@H]1CC[C@H]2[C@@H]3[C@@H](O)C[C@@H]4C[C@H](OS(=O)(=O)O)CC[C@]4(C)[C@H]3CC[C@]12C | inactive | inactive | – |
| C[C@H](CCCCCOS(=O)(=O)O)[C@H]1CC[C@H]2[C@@H]3[C@@H](O)C[C@@H]4C[C@H](OS(=O)(=O)O)CC[C@]4(C)[C@H]3CC[C@]12C | inactive | inactive | – |
| C=C[C@@]1(C)CC(=O)[C@]2(O)[C@@]3(C)[C@@H](O)CCC(C)(C)[C@@H]3[C@H](O)[C@H](OC(C)=O)[C@@]2(C)O1 | – | Active | – |
| C[C@H](CCC(=O)NCCOS(=O)(=O)O)[C@H]1CC[C@H]2[C@@H]3CC[C@@H]4C[C@H](O)CC[C@]4(C)[C@H]3CC[C@]12C | – | – | Activity [2]: Active; Activity [3]: Active; Activity [4]: Active |
| C[C@H](CCC(=O)O)[C@H]1CC[C@H]2[C@@H]3[C@H](O)C[C@@H]4C[C@H](O)CC[C@]4(C)[C@H]3CC[C@]12C | – | inactive | – |
| C[C@H](CCCCCOS(=O)(=O)O)[C@H]1CC[C@H]2[C@@H]3[C@H](OS(=O)(=O)O)C[C@@H]4C[C@H](OS(=O)(=O)O)CC[C@]4(C)[C@H]3CC[C@]12C | inactive | inactive | – |
| CC[C@H]1[C@@H](O)[C@@H]2[C@H](CC[C@]3(C)[C@@H]([C@H](C)CCC(=O)O)CC[C@@H]23)[C@@]2(C)CC[C@@H](O)C[C@@H]12 | – | inactive | Activity [5]: Active; Activity [2]: Active; Activity [6]: Active; Activity [3]: Active; Activity (Hepatocyte): inactive |
| C[C@H](CCCCCOS(=O)(=O)O)[C@H]1CC[C@H]2[C@@H]3[C@H](O)C[C@@H]4C[C@H](O)CC[C@]4(C)[C@H]3CC[C@]12C | – | inactive | Activity [6]: Active; Activity [4]: Active |
| C[C@H](CCCO)[C@H]1CC[C@H]2[C@@H]3[C@@H](O)C[C@@H]4C[C@H](OS(=O)(=O)O)CC[C@]4(C)[C@H]3CC[C@]12C | inactive | inactive | – |
| C[C@H](CCCCCOS(=O)(=O)O)[C@H]1CC[C@H]2[C@@H]3[C@@H](OS(=O)(=O)O)C[C@@H]4C[C@H](OS(=O)(=O)O)CC[C@]4(C)[C@H]3CC[C@]12C | inactive | inactive | – |
| C[C@H](CCCOS(=O)(=O)O)[C@H]1CC[C@H]2[C@@H]3[C@@H](OS(=O)(=O)O)C[C@@H]4C[C@H](OS(=O)(=O)O)CC[C@]4(C)[C@H]3CC[C@]12C | inactive | inactive | – |
| CC[C@H]1[C@@H](O)[C@@H]2[C@H](CC[C@]3(C)[C@@H]([C@H](C)CCOS(=O)(=O)O)CC[C@@H]23)[C@@]2(C)CC[C@@H](O)C[C@@H]12 | – | inactive | Activity [7]: Active |
| C[C@H](CCCOS(=O)(=O)O)[C@H]1CC[C@H]2[C@@H]3[C@H](OS(=O)(=O)O)C[C@@H]4C[C@H](OS(=O)(=O)O)CC[C@]4(C)[C@H]3CC[C@]12C | inactive | inactive | – |
| C[C@H](CCCCCOS(=O)(=O)O)[C@H]1CC[C@H]2[C@@H]3[C@@H](O)C[C@@H]4C[C@H](O)CC[C@]4(C)[C@H]3CC[C@]12C | inactive | inactive | – |
| CC[C@H]1[C@@H](OS(=O)(=O)O)[C@@H]2[C@H](CC[C@]3(C)[C@@H]([C@H](C)CCOS(=O)(=O)O)CC[C@@H]23)[C@@]2(C)CC[C@@H](OS(=O)(=O)O)C[C@@H]12 | inactive | inactive | – |
| CC[C@H]1[C@@H](OS(=O)(=O)O)[C@@H]2[C@H](CC[C@]3(C)[C@@H]([C@H](C)CCCOS(=O)(=O)O)CC[C@@H]23)[C@@]2(C)CC[C@@H](OS(=O)(=O)O)C[C@@H]12 | inactive | inactive | – |
| C[C@H](CCCOS(=O)(=O)O)[C@H]1CC[C@H]2[C@@H]3[C@H](O)C[C@@H]4C[C@H](O)CC[C@]4(C)[C@H]3CC[C@]12C | inactive | inactive | – |
| CC[C@H]1[C@@H](O)[C@@H]2[C@H](CC[C@]3(C)[C@@H]([C@H](C)CCCOS(=O)(=O)O)CC[C@@H]23)[C@@]2(C)CC[C@@H](O)C[C@@H]12 | – | inactive | Activity [5]: Active; EC50 (Bile acid receptor): 1000 nM; Activity [2]: Active; Efficacy [8]: 852%; EC50 [9]: 200 nM; Activity [3]: Active; Activity (Hepatocyte): inactive; Efficacy [10]: 112% |
| C[C@H](CCCOS(=O)(=O)O)[C@H]1CC[C@H]2[C@@H]3[C@@H](O)C[C@@H]4C[C@H](O)CC[C@]4(C)[C@H]3CC[C@]12C | inactive | inactive | – |

— ChEMBL document CHEMBL3259647, “Design, synthesis, and biological evaluation of potent dual agonists of nuclear and membrane bile acid receptors” (J Med Chem, 2014)
